Activity calls are given as the source filed them. The rule behind the calls is not given here.
What was measured:
[1] = species: Homo sapiens; assay: Inhibition of against 2-(4-((2-(3-fluoro-4-(trifluoromethyl)phenyl)-4-methylthiazol-5-yl)methylthio)-2-methylphenoxy)acetic acid-induced PDK4 gene expression in human skeletal muscle cell at 10 to 10000 nM; assay type: functional
Outline: (§1)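 Human skeletal muscle cells were stimulated with PPARδ agonist to induce transcription of the target genes CPT1a and PDK4. Compound was co-tested at various doses, and antagonism of the agonist-stimulated expression was read out.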

[2] = Cmax in C57BL/6 mouse at 10 mg/kg, po; assay type: ADME, organism-based; design: dose 10 mg/kg, route oral; conditions: in vivo
Outline: (§2)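 Male C57BL/6 mice were dosed intravenously at 0.5 mg/kg and orally at 10 mg/kg. Clearance and Vss were taken from the iv arm. Cmax, AUCinf, half-life and oral bioavailability were taken from the oral arm. Values are given as mean ± deviation.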

[3] = species: Homo sapiens; assay: Inhibition of PDK4 gene expression in human skeletal muscle cell at 10 to 10000 nM; assay type: functional
Outline: (§3)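 Human skeletal muscle cells were treated with compound at various doses without added agonist. Basal CPT1a and PDK4 transcript expression was assessed.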

[4] = system: A549; assay: Antiproliferative against human A549 cells at 10 uM; assay type: functional, cell-based
Outline: (§4)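 Colorectal lines (SW480, HCT116, DLD1, RKO) and non-colorectal lines (A549, HEK293) were incubated with compound for 3 days at concentrations up to 10 μM. Proliferation was compared with DMSO vehicle. Staurosporine and actinomycin D served as positive controls.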

[5] = system: HCT-116; assay: Antiproliferative against human HCT116 cells at 10 uM; assay type: functional, cell-based; outline: as §4
[6] = Oral bioavailability in C57BL/6 mouse at 10 mg/kg; assay type: ADME, organism-based; conditions: in vivo; outline: as §2
[7] = system: HEK293; assay: Antiproliferative against human HEK293 cells at 10 uM; assay type: functional, cell-based; outline: as §4
[8] = Volume of distribution at steady state in C57BL/6 mouse at 0.5 mg/kg, iv; assay type: ADME, organism-based; design: dose 0.5 mg/kg, route intravenous; conditions: in vivo, read-out: Vdss; outline: as §2
[9] = biological target: T1, Peroxisome proliferator-activated receptor delta (Homo sapiens, UniProt Q03181); assay: Inhibition of human PPARdelta receptor by ligand displacement assay
T1 sequence (Q03181 whole entry): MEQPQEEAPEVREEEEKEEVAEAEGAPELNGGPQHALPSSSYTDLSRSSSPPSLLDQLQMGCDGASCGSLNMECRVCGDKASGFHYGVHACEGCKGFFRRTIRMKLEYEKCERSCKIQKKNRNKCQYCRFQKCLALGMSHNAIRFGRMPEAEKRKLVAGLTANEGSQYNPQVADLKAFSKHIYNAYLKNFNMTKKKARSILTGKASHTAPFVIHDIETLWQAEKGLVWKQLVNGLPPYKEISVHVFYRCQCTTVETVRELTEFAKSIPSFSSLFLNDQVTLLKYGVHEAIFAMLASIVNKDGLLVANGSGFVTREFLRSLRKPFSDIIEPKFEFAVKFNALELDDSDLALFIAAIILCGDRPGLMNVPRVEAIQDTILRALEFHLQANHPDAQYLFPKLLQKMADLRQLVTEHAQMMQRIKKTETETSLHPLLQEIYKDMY

[10] = species: Homo sapiens; assay: Inhibition of CPT1a gene expression in human skeletal muscle cell at 10 to 10000 nM; assay type: functional; outline: as §3
[11] = system: RKO; assay: Antiproliferative against human RKO cells at 10 uM; assay type: functional, cell-based; outline: as §4
[12] = Half life in C57BL/6 mouse at 10 mg/kg, po; assay type: ADME, organism-based; design: dose 10 mg/kg, route oral; conditions: in vivo; outline: as §2
[13] = biological target: T1, Peroxisome proliferator-activated receptor delta
[14] = biological target: T2, Peroxisome proliferator-activated receptor alpha (Homo sapiens, UniProt Q07869); assay: Displacement of [3H]GW2433 from human PPARalpha receptor by ligand displacement assay
T2 sequence (Q07869 whole entry): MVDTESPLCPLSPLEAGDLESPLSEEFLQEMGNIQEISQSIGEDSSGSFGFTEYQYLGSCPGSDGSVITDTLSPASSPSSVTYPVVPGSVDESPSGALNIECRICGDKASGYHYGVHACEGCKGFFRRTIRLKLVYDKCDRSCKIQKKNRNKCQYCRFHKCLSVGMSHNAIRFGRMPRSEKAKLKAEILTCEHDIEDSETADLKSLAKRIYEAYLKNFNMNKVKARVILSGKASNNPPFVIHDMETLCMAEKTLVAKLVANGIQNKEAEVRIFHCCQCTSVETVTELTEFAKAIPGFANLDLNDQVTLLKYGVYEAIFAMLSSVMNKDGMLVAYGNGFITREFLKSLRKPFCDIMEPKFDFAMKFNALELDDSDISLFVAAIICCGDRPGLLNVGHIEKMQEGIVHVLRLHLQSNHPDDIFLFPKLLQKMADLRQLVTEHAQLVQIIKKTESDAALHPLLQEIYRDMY

[15] = system: SW480; assay: Antiproliferative against human SW480 cells at 10 uM; assay type: functional, cell-based; outline: as §4
[16] = biological target: T3, Peroxisome proliferator-activated receptor gamma (Homo sapiens, UniProt P37231); assay: Inhibition of human PPARgamma receptor by ligand displacement assay
T3 sequence (P37231 whole entry): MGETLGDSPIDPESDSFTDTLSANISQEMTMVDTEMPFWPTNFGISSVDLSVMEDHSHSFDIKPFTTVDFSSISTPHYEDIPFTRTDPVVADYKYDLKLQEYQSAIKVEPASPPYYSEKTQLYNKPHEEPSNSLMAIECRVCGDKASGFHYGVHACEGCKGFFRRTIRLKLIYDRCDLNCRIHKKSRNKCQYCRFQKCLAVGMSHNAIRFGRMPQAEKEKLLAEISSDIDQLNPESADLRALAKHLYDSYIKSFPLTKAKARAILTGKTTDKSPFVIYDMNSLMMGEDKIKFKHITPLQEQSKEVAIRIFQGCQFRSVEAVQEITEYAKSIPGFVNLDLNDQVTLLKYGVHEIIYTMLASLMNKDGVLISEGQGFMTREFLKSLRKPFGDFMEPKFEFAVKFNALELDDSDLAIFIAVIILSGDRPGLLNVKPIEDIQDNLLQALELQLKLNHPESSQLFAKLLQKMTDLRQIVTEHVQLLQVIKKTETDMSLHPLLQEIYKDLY

[17] = system: DLD-1; assay: Antiproliferative against human DLD1 cells at 10 uM; assay type: functional, cell-based; outline: as §4
[18] = AUC (0 to infinity) in C57BL/6 mouse at 10 mg/kg, po; assay type: ADME, organism-based; design: dose 10 mg/kg, route oral, time infinity; conditions: plasma; outline: as §2
[19] = species: Homo sapiens; assay: Inhibition of against 2-(4-((2-(3-fluoro-4-(trifluoromethyl)phenyl)-4-methylthiazol-5-yl)methylthio)-2-methylphenoxy)acetic acid-induced CPT1a gene expression in human skeletal muscle cell at 10 to 10000 nM; assay type: functional; outline: as §1
[20] = Clearance in C57BL/6 mouse at 0.5 mg/kg, iv; assay type: ADME, organism-based; design: dose 0.5 mg/kg, route intravenous; conditions: in vivo; outline: as §2

Compound	IC50 [9]	IC50 [13]	IC50 [14]	IC50 [16]	also measured
O=C(NCCS(=O)(=O)c1ccc(C(F)(F)F)cn1)c1ccc(Cl)cc1Cl	158 nM	200 nM	> 10000 nM	> 10000 nM	
O=C(NCCS(=O)(=O)c1ccc(C(F)(F)F)cn1)c1ccc(-c2ccccc2)cc1	200 nM	251 nM		> 10000 nM	
COC(=O)c1sccc1S(=O)(=O)Nc1ccc(Nc2ccccc2)cc1OC			> 10000 nM	> 10000 nM	
CC(C)Cc1ccc(C(=O)NCCS(=O)(=O)c2ccc(C(F)(F)F)cn2)cc1	316 nM	200 nM	> 10000 nM	> 10000 nM	
O=C(NCCS(=O)(=O)c1ccc(C(F)(F)F)cn1)c1ccc(C2CCCCC2)cc1	1000 nM		> 10000 nM	> 10000 nM	
O=C(NCCS(=O)(=O)c1ccccn1)c1ccc(Cl)cc1	> 10000 nM		> 10000 nM	> 10000 nM	
O=C(NCCS(=O)(=O)c1ccc(C(F)(F)F)cn1)c1ccc(Br)cc1F	50.1 nM	79.4 nM	> 10000 nM	> 10000 nM	
O=C(NCCS(=O)(=O)c1ccc(C(F)(F)F)cn1)c1ccc(OC(F)(F)F)cc1	100 nM		> 10000 nM	> 10000 nM	

The next lines start with results.

IC50 [9]	IC50 [13]	IC50 [14]	IC50 [16]	Compound	also measured
200 nM	126 nM	> 10000 nM	> 10000 nM	O=C(NCCS(=O)(=O)c1ccc(C(F)(F)F)cn1)c1ccc(Cl)cc1	Activity [1]: Active; Cmax [2]: 881 ng/mL; Activity [3]: inactive; Activity [4]: inactive; Activity [5]: inactive; bioavailability [6]: 77%; Activity [7]: inactive; Vd [8]: 1.7 L/kg; Activity [10]: Active; Activity [11]: inactive; half-life [12]: 2.7 h; Activity [15]: inactive; Activity [17]: inactive; AUC(0-inf) [18]: 3340 ng·h/mL; Activity [19]: Active; clearance [20]: 39 mL/min/kg
> 10000 nM		> 10000 nM	> 10000 nM	O=C(NCCCS(=O)(=O)c1ccc(C(F)(F)F)cn1)c1ccc(Cl)cc1	
> 10000 nM		> 10000 nM	> 10000 nM	Cc1ccc(S(=O)(=O)CCNC(=O)c2ccc(Cl)cc2)nc1	
1260 nM		> 10000 nM	> 10000 nM	O=C(NCCCS(=O)(=O)c1ccc(C(F)(F)F)cn1)c1ccc(OC(F)(F)F)cc1	
126 nM	251 nM	> 10000 nM	> 10000 nM	Cc1cc(C(=O)NCCS(=O)(=O)c2ccc(C(F)(F)F)cn2)ccc1Cl	
126 nM	251 nM	> 10000 nM	> 10000 nM	O=C(NCCS(=O)(=O)c1ccc(C(F)(F)F)cn1)c1ccc(Cl)c(Br)c1	

Reference: ChEMBL document CHEMBL1157541, “Identification and characterization of 4-chloro-N-(2-{[5-trifluoromethyl)-2-pyridyl]sulfonyl}ethyl)benzamide (GSK3787), a selective and irreversible peroxisome proliferator-activated receptor delta (PPARdelta) antagonist” (J Med Chem, 2010)
